The values that follow come from ChEMBL document CHEMBL1938255, “Novel 1-hydroxypiperazine-2,6-diones as new leads in the inhibition of metalloproteinases” (J Med Chem, 2011).

For series [1], the target named is Disintegrin and metalloproteinase domain-containing protein 17 (Homo sapiens, UniProt P78536). Briefly: Inhibition of TACE using Mca-Lys-Pro-Leu-Gly-Leu-Dap(Dnp)-Ala-Arg-NH2 as substrate preincubated for 4 hrs measured every 15 secs for 20 mins by fluorescence analysis. The procedure, abridged:
(§1)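 Catalytic domains of MMP14 (1.0 nM final) and MMP16 (15 nM), and TACE (7.5 nM), were incubated 4 h at 25 °C with seven inhibitor concentrations. Buffer was Tris 50 mM pH 7.5, NaCl 150 mM, CaCl2 10 mM, Brij 35 0.05%, DMSO 1%. Substrate 2 μM final; hydrolysis read at 325/395 nm every 15 s for 20 min. IC50 from Vi/Vo = 1/(1+[I]/IC50); mean of three experiments.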

Series [2] concerns the target Collagenase 3 (Homo sapiens, UniProt P45452). Briefly: Inhibition of MMP13 using Mca-Lys-Pro-Leu-Gly-Leu-Dap(Dnp)-Ala-Arg-NH2 as substrate preincubated for 4 hrs measured every 15 secs for 20 mins by fluorescence analysis. The procedure, abridged:
(§2)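 APMA activation at 1 mM, 1 h, 37 °C. Final enzyme was 0.3 nM for MMP13 and 1.3 nM for MMP9. Enzyme and inhibitor (seven concentrations) were incubated 4 h at 25 °C in Tris 50 mM pH 7.5 buffer with 150 mM NaCl, 10 mM CaCl2, 0.05% Brij 35, 1% DMSO. Substrate 2 μM final, ex 325/em 395 nm, every 15 s over 20 min. IC50 via Vi/Vo = 1/(1+[I]/IC50); three experiments averaged.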

The target in series [3] is Macrophage metalloelastase (Homo sapiens, UniProt P39900). Briefly: Inhibition of MMP12 using Mca-Lys-Pro-Leu-Gly-Leu-Dap(Dnp)-Ala-Arg-NH2 as substrate preincubated for 4 hrs measured every 15 secs for 20 mins by fluorescence analysis. The procedure, abridged:
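Pro-MMP12 was autoactivated for 30 h at 37 °C in assay buffer (Tris 50 mM pH 7.5, NaCl 150 mM, CaCl2 10 mM, Brij 35 0.05%, DMSO 1%). Enzyme at 1.0 nM final was incubated 4 h at 25 °C with seven inhibitor concentrations. Substrate 2 μM final, fluorescence ex 325/em 395 nm every 15 s for 20 min. IC50 via initial-velocity equation; mean of three experiments.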

Series [4] has as its target Matrix metalloproteinase-14 (Homo sapiens, UniProt P50281). Briefly: Inhibition of human recombinant MMP14 using Mca-Lys-Pro-Leu-Gly-Leu-Dap(Dnp)-Ala-Arg-NH2 as substrate preincubated for 4 hrs measured every 15 secs for 20 mins by fluorescence analysis. The procedure, abridged: as §1
Series [5] has as its target T1, Interstitial collagenase (Homo sapiens, UniProt P03956).
T1 sequence (P03956 whole entry): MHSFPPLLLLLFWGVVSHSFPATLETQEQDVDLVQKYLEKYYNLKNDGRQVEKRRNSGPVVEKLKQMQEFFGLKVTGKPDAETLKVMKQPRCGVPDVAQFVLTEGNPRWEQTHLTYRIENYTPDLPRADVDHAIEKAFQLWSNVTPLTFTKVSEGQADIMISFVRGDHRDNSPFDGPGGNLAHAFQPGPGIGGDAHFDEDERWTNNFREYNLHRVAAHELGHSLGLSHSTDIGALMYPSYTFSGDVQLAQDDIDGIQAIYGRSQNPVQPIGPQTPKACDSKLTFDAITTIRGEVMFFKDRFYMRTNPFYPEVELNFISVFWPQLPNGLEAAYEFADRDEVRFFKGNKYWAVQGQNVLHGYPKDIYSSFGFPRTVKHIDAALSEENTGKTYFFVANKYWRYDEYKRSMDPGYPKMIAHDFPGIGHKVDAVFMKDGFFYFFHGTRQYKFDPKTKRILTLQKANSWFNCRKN
Briefly: Inhibition of MMP1 using Mca-Lys-Pro-Leu-Gly-Leu-Dap(Dnp)-Ala-Arg-NH2 as substrate preincubated for 4 hrs measured every 15 secs for 20 mins by fluorescence analysis. The procedure, abridged: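 Pro-MMP1 activated with 2 mM APMA, 2 h, 37 °C. Enzyme at 2.0 nM final was preincubated 4 h at 25 °C with inhibitor at seven concentrations in Tris 50 mM pH 7.5, NaCl 150 mM, CaCl2 10 mM, Brij 35 0.05%, DMSO 1%. Substrate was 2 μM final, read ex 325/em 395 nm every 15 s for 20 min. IC50 from Vi/Vo = 1/(1+[I]/IC50); mean of three experiments.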

Series [6] concerns the target Matrix metalloproteinase-9 (Homo sapiens, UniProt P14780). Briefly: Inhibition of human recombinant MMP9 using Mca-Lys-Pro-Leu-Gly-Leu-Dap(Dnp)-Ala-Arg-NH2 as substrate preincubated for 4 hrs measured every 15 secs for 20 mins by fluorescence analysis. The method, boiled down: as §2
The target in series [7] is Matrix metalloproteinase-16 (Homo sapiens, UniProt P51512). Briefly: Inhibition of human recombinant MMP16 using Mca-Lys-Pro-Leu-Gly-Leu-Dap(Dnp)-Ala-Arg-NH2 as substrate preincubated for 4 hrs measured every 15 secs for 20 mins by fluorescence analysis. The procedure, abridged:
as §1

Series [8] addresses Neutrophil collagenase (Homo sapiens, UniProt P22894). Briefly: Inhibition of human recombinant MMP8 using Mca-Lys-Pro-Leu-Gly-Leu-Dap(Dnp)-Ala-Arg-NH2 as substrate preincubated for 4 hrs measured every 15 secs for 20 mins by fluorescence analysis. The method, boiled down: (§3)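 The proenzymes were activated with 2 mM APMA for 1 h at 37 °C. Final enzyme was 0.5 nM for MMP2 and 1.5 nM for MMP8. Each was incubated 4 h at 25 °C with seven inhibitor concentrations in pH 7.5 Tris/NaCl/CaCl2/Brij 35/1% DMSO buffer. With 2 μM substrate, fluorescence (325/395 nm) was read every 15 s for 20 min. IC50 came from fractional initial velocity; mean of three independent runs.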

In series [9] the target is Stromelysin-1 (Homo sapiens, UniProt P08254). Briefly: Inhibition of MMP3 using Mca-Arg-Pro-Lys-Pro-Val-Glu-Nva-Trp-Arg-Lys(Dnp)-NH2 as substrate preincubated for 4 hrs measured every 15 secs for 20 mins by fluorescence analysis. The method, boiled down: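 Pro-MMP3 activated with trypsin 5 μg/mL, 30 min, 37 °C, then soybean trypsin inhibitor 62 μg/mL. Enzyme at 5 nM final was incubated 4 h at 25 °C with seven inhibitor concentrations in Tris 50 mM pH 7.5, NaCl 150 mM, CaCl2 10 mM, Brij 35 0.05%, DMSO 1%.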
Chain of Stromelysin-1 (P08254 whole entry): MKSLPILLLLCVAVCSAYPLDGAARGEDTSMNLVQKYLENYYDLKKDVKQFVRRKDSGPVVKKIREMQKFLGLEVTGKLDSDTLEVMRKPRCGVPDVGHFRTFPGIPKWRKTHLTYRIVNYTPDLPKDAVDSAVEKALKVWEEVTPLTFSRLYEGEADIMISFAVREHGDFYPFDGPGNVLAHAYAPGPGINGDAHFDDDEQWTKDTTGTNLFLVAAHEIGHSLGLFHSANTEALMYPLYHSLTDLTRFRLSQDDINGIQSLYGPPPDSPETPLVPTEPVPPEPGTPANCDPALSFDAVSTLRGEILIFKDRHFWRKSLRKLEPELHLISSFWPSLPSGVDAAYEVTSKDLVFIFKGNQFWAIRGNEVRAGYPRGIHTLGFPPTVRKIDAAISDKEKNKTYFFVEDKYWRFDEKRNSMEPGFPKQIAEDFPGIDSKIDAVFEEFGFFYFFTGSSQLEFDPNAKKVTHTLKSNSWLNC

Series [10] addresses 72 kDa type IV collagenase (Homo sapiens, UniProt P08253). Briefly: Inhibition of human recombinant MMP2 using Mca-Lys-Pro-Leu-Gly-Leu-Dap(Dnp)-Ala-Arg-NH2 as substrate preincubated for 4 hrs measured every 15 secs for 20 mins by fluorescence analysis. The method, boiled down: as §3
For series [11], the target named is T2, Matrilysin (Homo sapiens, UniProt P09237).
T2 sequence (P09237 whole entry): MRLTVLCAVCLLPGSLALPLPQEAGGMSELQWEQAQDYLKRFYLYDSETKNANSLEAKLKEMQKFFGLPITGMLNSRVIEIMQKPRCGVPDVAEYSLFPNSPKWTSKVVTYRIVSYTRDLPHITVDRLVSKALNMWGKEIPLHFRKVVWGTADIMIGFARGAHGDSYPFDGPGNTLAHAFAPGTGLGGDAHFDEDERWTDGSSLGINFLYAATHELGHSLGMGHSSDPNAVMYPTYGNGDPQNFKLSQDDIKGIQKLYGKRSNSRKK
Briefly: Inhibition of MMP7 using Mca-Lys-Pro-Leu-Gly-Leu-Dap(Dnp)-Ala-Arg-NH2 as substrate preincubated for 4 hrs measured every 15 secs for 20 mins by fluorescence analysis. The method, boiled down: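 Pro-MMP7 activated with 3.3 mM APMA, 2 h, 37 °C, then used at 1.3 nM final. Enzyme was preincubated with seven inhibitor concentrations for 4 h at 25 °C in pH 7.5 Tris buffer with NaCl, CaCl2, Brij 35 and 1% DMSO. Fluorogenic substrate 2 μM final; fluorescence (325/395 nm) recorded every 15 s for 20 min. IC50 from initial-velocity ratio; mean of three experiments.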

Series [12] can be described thus: Stability in D2O assessed as compound decomposition at pD 2 after 5 days by NMR spectroscopy. In kind it is physicochemical. The settings on record: pH 2, read-out: Drug metabolism.
The nature of series [13]: Stability in D2O assessed as compound decomposition at pD 7 after 5 days by NMR spectroscopy. The settings on record: pH 7, read-out: Drug metabolism. The class given is physicochemical.
The nature of series [14]: Stability in D2O assessed as compound decomposition at pD 2 after 48 hrs by NMR spectroscopy. The class given is physicochemical. Conditions: pH 2, read-out: Drug metabolism.
A short description of series [15]: Stability in D2O assessed as compound decomposition at pD 2 after 24 hrs by NMR spectroscopy. The class given is physicochemical. Conditions: pH 2, read-out: Drug metabolism.
Series [16] can be described thus: Stability in D2O assessed as compound decomposition at pD 7 after 24 hrs by NMR spectroscopy. The class given is physicochemical. The settings on record: pH 7, read-out: Drug metabolism.
Series [17] can be described thus: Stability in D2O assessed as compound decomposition at pD 7 after 20 days by NMR spectroscopy. In kind it is physicochemical. The settings on record: pH 7, read-out: Drug metabolism.
Series [18] can be described thus: Stability in D2O assessed as compound decomposition at pD 2 after 10 days by NMR spectroscopy. The class given is physicochemical. The settings on record: pH 2, read-out: Drug metabolism.
The nature of series [19]: Stability in D2O assessed as compound decomposition at pD 7 after 3 days by NMR spectroscopy. In kind it is physicochemical. Conditions: pH 7, read-out: Drug metabolism.

Chain of Neutrophil collagenase (P22894 whole entry): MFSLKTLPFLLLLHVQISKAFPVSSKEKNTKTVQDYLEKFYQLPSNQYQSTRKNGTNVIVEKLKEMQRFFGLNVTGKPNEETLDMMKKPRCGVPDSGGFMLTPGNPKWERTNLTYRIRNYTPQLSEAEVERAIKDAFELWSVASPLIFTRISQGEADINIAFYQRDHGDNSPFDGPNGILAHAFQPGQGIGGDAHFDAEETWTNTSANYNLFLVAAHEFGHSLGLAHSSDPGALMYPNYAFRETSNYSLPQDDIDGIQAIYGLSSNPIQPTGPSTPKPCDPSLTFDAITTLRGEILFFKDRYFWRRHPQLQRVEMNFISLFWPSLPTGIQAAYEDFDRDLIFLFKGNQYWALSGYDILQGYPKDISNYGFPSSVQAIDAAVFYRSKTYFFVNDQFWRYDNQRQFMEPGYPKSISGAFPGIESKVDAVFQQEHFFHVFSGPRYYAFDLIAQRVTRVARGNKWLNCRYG
Chain of Disintegrin and metalloproteinase domain-containing protein 17 (P78536 whole entry, the tested form may be a part): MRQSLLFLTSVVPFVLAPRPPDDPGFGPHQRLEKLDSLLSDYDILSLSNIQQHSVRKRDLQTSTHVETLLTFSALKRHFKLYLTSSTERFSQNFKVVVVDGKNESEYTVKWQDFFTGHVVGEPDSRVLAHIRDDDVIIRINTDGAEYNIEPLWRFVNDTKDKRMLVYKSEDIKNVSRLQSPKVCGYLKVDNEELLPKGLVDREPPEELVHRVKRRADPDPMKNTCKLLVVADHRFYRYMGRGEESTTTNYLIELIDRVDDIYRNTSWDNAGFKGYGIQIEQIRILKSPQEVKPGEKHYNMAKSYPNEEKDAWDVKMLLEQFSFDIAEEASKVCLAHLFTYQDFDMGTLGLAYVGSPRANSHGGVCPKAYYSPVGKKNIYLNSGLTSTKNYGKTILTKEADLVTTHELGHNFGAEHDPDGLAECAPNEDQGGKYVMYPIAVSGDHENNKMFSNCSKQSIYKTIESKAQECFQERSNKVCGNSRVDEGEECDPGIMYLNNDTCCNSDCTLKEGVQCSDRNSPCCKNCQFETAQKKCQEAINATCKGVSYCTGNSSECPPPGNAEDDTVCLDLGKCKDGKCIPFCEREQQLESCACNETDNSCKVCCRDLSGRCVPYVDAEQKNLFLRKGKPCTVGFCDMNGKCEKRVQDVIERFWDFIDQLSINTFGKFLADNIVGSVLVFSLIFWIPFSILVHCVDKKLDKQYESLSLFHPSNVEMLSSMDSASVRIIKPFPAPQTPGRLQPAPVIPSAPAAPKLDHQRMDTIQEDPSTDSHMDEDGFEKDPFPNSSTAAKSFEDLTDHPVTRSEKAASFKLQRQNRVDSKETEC
Chain of Macrophage metalloelastase (P39900 whole entry): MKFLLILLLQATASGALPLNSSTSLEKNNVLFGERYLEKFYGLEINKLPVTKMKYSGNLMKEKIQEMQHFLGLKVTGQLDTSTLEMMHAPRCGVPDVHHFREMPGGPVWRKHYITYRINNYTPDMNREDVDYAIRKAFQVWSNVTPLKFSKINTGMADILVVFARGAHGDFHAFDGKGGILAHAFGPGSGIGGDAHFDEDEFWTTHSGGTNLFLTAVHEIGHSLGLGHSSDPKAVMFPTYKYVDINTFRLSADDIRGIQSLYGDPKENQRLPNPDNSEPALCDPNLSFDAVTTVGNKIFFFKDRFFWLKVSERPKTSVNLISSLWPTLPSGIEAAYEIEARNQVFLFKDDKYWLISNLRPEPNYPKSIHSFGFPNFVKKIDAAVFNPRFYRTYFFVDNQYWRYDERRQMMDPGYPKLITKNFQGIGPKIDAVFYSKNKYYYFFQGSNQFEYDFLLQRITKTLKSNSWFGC
Chain of Matrix metalloproteinase-16 (P51512 whole entry): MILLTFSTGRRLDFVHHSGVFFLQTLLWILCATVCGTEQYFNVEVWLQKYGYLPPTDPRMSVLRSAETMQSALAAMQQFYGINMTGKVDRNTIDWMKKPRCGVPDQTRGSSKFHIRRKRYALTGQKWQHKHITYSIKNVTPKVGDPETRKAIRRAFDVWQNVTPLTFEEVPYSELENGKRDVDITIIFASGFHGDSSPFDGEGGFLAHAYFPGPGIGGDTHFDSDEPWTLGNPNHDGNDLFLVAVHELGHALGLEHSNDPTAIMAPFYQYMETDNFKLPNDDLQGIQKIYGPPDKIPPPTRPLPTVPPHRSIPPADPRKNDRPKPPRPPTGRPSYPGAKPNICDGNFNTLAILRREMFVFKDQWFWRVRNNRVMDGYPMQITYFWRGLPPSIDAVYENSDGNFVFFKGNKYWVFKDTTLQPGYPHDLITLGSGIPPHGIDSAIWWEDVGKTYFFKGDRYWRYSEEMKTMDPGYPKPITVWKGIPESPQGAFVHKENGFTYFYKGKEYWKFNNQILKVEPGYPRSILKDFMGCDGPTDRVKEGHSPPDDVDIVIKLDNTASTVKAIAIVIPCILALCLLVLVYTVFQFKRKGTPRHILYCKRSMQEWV
Chain of Matrix metalloproteinase-9 (P14780 whole entry): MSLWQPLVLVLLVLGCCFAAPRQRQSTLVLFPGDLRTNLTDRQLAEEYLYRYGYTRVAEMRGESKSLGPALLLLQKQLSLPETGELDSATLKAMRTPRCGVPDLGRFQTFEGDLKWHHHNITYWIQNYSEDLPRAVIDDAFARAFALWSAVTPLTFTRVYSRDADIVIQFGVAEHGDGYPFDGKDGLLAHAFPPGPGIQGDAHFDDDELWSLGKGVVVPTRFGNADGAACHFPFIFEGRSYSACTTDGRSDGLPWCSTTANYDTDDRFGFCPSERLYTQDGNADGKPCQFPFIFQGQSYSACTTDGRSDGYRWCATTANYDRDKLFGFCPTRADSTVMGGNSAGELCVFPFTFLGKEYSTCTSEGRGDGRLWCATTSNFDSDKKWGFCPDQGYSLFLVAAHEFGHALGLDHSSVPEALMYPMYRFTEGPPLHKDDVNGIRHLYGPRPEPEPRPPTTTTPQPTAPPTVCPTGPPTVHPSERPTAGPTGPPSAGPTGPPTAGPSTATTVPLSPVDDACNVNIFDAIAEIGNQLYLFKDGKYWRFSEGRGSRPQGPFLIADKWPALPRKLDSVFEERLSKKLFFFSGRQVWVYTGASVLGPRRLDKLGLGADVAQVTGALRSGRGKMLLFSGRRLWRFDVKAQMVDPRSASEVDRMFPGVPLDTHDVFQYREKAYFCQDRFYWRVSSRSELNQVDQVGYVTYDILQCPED
Chain of 72 kDa type IV collagenase (P08253 whole entry): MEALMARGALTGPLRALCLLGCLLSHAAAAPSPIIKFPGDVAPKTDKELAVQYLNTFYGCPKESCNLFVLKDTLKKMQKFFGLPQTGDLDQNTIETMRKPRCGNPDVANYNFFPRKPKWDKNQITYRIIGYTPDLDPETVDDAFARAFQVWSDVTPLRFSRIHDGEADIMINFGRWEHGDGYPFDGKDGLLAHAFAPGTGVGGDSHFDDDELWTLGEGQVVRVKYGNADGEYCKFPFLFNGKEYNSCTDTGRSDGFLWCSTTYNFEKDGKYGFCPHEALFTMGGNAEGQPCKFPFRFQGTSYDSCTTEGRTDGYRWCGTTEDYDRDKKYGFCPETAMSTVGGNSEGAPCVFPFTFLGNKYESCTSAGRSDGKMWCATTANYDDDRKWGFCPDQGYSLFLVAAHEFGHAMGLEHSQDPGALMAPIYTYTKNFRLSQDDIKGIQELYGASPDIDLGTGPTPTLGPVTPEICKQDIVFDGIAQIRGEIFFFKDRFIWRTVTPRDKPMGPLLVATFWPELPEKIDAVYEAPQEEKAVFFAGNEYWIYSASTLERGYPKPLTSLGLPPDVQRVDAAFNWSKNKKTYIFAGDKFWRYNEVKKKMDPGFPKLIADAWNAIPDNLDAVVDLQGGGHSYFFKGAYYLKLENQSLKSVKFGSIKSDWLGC

One may read the IC50 as the point on the concentration scale where inhibition reaches its midpoint. Take `CC(C)[C@@H]1C(=O)N(O)C(=O)CN1S(=O)(=O)c1ccc(Oc2ccccc2)cc1`: the half-maximal inhibitory concentration (IC50) is 10000 nM in [1]; 9.5 nM in series [2]; 23 nM in series [3]; 83 nM in [4]; 1600 nM in series [5]; 30 nM in series [6]. In addition, the IC50 in [7] was 39 nM; in series [8] it was 21 nM; in series [9], 220 nM; in [10] it was 30 nM.

`CC(C)[C@H](C(=O)NO)N(CC(=O)O)S(=O)(=O)c1ccc(Oc2ccccc2)cc1` gave a 50% inhibitory concentration (IC50) in [9] of 6.7 nM.

Take `COc1ccc(S(=O)(=O)N(Cc2cccnc2)[C@@H](C(=O)NO)C(C)C)cc1` [CGS-27023A]: the IC50 in [11] came out at 380 nM.

As for `COc1ccc(S(=O)(=O)N2CC(=O)N(O)C(=O)[C@H]2C(C)C)cc1`, the half-maximal inhibitory concentration (IC50) worked out at 39000 nM in series [11]; 33000 nM in series [1]; 300 nM in [2]; 66 nM in [3]; 2200 nM in series [4]; 4900 nM in series [5]. Moreover, the IC50 in series [6] stood at 690 nM; in series [7], 1100 nM; in [8], 300 nM; in [9], 3400 nM; in series [10], 1200 nM. In addition, the values for the degraded at 120 h in series [12] and in series [13] were 5% and 6%, respectively. In addition, the degraded at 48 h in [14] worked out at 2%. Moreover, the degraded at 24 h in series [15] and in series [16] was below 1% throughout. In [17], the degraded at 480 h worked out at 7%. Further, the degraded at 240 h in [18] was 8%. The degraded at 72 h in [19] came out at 3%.

As for `CC(C)[C@@H]1C(=O)N(O)C(=O)CN1S(=O)(=O)c1ccc(-c2ccccc2)cc1`, the concentration for half-maximal inhibition (IC50) is 16000 nM in [1]; 52 nM in series [2]; 19 nM in [3]; 3900 nM in series [4]; 1300 nM in series [5]; 660 nM in series [6]. The half-inhibitory concentration (IC50) in series [7] was 2200 nM; in series [8], 67 nM; in series [9], 3900 nM; in [10], 240 nM.
